The text below walks through data of ChEMBL document CHEMBL3272330, “Synthesis and antimineralocorticoid activities of some 7alpha-cyano and 7alpha-alkoxycarbonylamino steroidal spirolactones” (1976).

The subject of assay [1] is Rattus norvegicus. Briefly: In vivo inhibition of deoxycorticosterone acetate-induced urinary electrolyte effect in po dosed adrenalectomized rat measured over 4 hrs. It is filed as functional, organism-based. As to conditions: Urine. A digest of the protocol: (§1)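 Adrenalectomized rats (150-200 g) in groups of four each received 12 µg deoxycorticosterone acetate and 2.5 ml isotonic saline sc before intragastric test compound, with 2.4 mg/rat as the standard level. Urine was collected over 4 h. The value is the median effective dose (mg/rat) giving 50% inhibition of the DCA-induced rise in urinary Na/K ratio.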

Assay [2] has as its system Rattus norvegicus. Nature of the assay: In vivo inhibition of deoxycorticosterone acetate-induced urinary electrolyte effect in ig dosed adrenalectomized rat measured over 4 hrs. The format is functional, Urine. A digest of the protocol: as §1
In assay [3] the test system is Rattus norvegicus. Nature of the assay: In vivo inhibition of deoxycorticosterone acetate-induced urinary electrolyte effect in sc dosed adrenalectomized rat measured over 4 hrs. The format is functional, Urine. A digest of the protocol:
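Groups of four adrenalectomized rats (150-200 g) were pretreated sc with 12 µg deoxycorticosterone acetate plus 2.5 ml isotonic saline, then dosed subcutaneously with test compound. The assay ran 4 h. MED (mg/rat) is the dose giving 50% inhibition of the DCA-induced increase in urinary Na/K ratio.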

Activity calls are given as the source filed them. No cut-off for these calls is given here. A value given as a limit tells only on which side of the number the result lay.

As to `C[C@]12CCC(=O)C=C1C[C@@H](C#N)[C@@H]1[C@@H]2CC[C@@]2(C)[C@H]1CC[C@@]2(O)CCC(=O)[O-].[K+]`, the inhibition result in the assay on Rattus norvegicus [1] is “inactive”. In the assay on Rattus norvegicus [2], this molecule came in with an MED50 of 2.3 mg.

In the case of `C[C@]12CCC(=O)C=C1C[C@@H](C#N)[C@@H]1[C@@H]2CC[C@@]2(C)[C@H]1CC[C@@]21CCC(=O)O1`, the MED50 in the assay with Rattus norvegicus [3] is listed as 0.39 mg; in the assay on Rattus norvegicus [2], above 2.4 mg.

As for `COC(=O)N[C@@H]1CC2=CC(=O)CC[C@]2(C)[C@H]2CC[C@@]3(C)[C@@H](CC[C@@]34CCC(=O)O4)[C@H]12`, the results for the MED50 in the assay with Rattus norvegicus [3] and with Rattus norvegicus [2] were 0.79 mg and 2 mg, respectively.

For `CCOC(=O)N[C@@H]1CC2=CC(=O)CC[C@]2(C)[C@H]2CC[C@@]3(C)[C@@H](CC[C@@]34CCC(=O)O4)[C@H]12`, the MED50 in the assay with Rattus norvegicus [3] and with Rattus norvegicus [2] was above 2.4 mg in each case.

`C[C@]12CC[C@H]3[C@@H]([C@H](C#N)CC4=CC(=O)CC[C@@H]43)[C@@H]1CC[C@@]21CCC(=O)O1`: the MED50 is listed as 1.3 mg with Rattus norvegicus [3] and above 2.4 mg in the assay with Rattus norvegicus [2].

On to `C[C@]12CCC(=O)C=C1C[C@@H](N=C=O)[C@@H]1[C@@H]2CC[C@@]2(C)[C@H]1CC[C@@]21CCC(=O)O1`, for which the MED50 in the assay on Rattus norvegicus [3] and with Rattus norvegicus [2] was above 2.4 mg each time.

In the case of `C[C@]12C=CC(=O)C=C1C[C@@H](C#N)[C@@H]1[C@@H]2CC[C@@]2(C)[C@H]1CC[C@@]21CCC(=O)O1`, the inhibition entry in the assay with Rattus norvegicus [1] is “inactive”. The MED50 is reported as 2.3 mg in the assay on Rattus norvegicus [3] and above 2.4 mg in the assay with Rattus norvegicus [2].
